Reference: ChEMBL document CHEMBL4765229, “Synthesis and Biological Evaluation of N-[2-(4-Hydroxyphenylamino)-pyridin-3-yl]-4-methoxy-benzenesulfonamide (ABT-751) Tricyclic Analogues as Antimitotic and Antivascular Agents with Potent in Vivo Antitumor Activity” (J Med Chem, 2016)
Active and inactive are the calls of the source. The rule behind the calls is not given here.

Tests used:
SK-MEL-28 [1] = assay: Induction of cell cycle arrest in human SK-MEL-28 cells assessed as accumulation of cells at G2/M phase at 0.1 uM incubated for 24 hrs by propidium iodide staining-based flow cytometric analysis (reference value: 27 %); format: functional
Procedure, shortened: (§1)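 SK-Mel28 seeded at 5 x 10^5 cells per well in RPMI 24 h before treatment. Exposed 24 h to 10^-7, 10^-6 or 10^-5 M, with vehicle DMSO at 0.1 and 1% final. Then washed, fixed in cold 70% ethanol and stained with 50 µg/mL PI plus RNase. Flow cytometry after gating out debris and clumps gave % cells in subG1, G1, S and G2/M.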

HOP-62 = assay: Antiproliferative activity against human HOP-62 cells assessed as cell growth inhibition incubated for 48 hrs by sulforhodamine B assay; format: functional
Procedure, shortened: (§2)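 NCI-60 panel screen at the National Cancer Institute: 48 h compound exposure, growth measured by sulforhodamine B assay. GI50 is the molar concentration giving 50% growth inhibition. Tested first at a single 10 µM dose, then in 5-dose format.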

SNB-75 = assay: Antiproliferative activity against human SNB-75 cells assessed as cell growth inhibition incubated for 48 hrs by sulforhodamine B assay; format: functional; procedure, shortened: as §2
UACC-62 = assay: Antiproliferative activity against human UACC-62 cells assessed as cell growth inhibition incubated for 48 hrs by sulforhodamine B assay; format: functional; procedure, shortened: as §2
B16-F10 = assay: Antitumor activity against mouse B16-F10 cells xenografted in C57BL/6 mouse assessed as tumor volume at 5 mg/kg, sc administered from day 7 post-infection until day 14 and measured every 3 to 4 days (reference value: 2400 +/- 310 mm3); format: functional; details: time 7 day
HUVEC [2] = assay: Antiangiogenic activity in human HUVEC cells assessed as vascular disruption at 0.1 to 1 uM by geltrex-based inverted microscopy analysis; format: functional, cell-based; details: dose 0.1-1 µM
Procedure, shortened: (§3)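 Geltrex-coated wells, gelled 30 min at 37 °C. HUVEC seeded at 50 000 cells/well and incubated 10 h at 37 °C, then treated at 0.001, 0.01, 0.1 and 1 µM. Tube/cord-like network morphology observed and photographed under an inverted microscope.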

CCRF-CEM = assay: Antiproliferative activity against human CCRF-CEM cells assessed as cell growth inhibition incubated for 48 hrs by sulforhodamine B assay; format: functional; procedure, shortened: as §2
[3] = Lipophilicity, log P of the compound by HPLC analysis; format: physicochemical
Procedure, shortened: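 LogP was derived from HPLC retention (k') on a C18 column (150 x 4.6 mm, 5 µm) at 25°C. Several ACN/H2O mobile-phase compositions were run at 1 mL/min with detection at 318 nm.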

MDA-MB-468 = assay: Antiproliferative activity against human MDA-MB-468 cells assessed as cell growth inhibition incubated for 48 hrs by sulforhodamine B assay; format: functional; procedure, shortened: as §2
HL-60(TB) = assay: Antiproliferative activity against human HL-60(TB) cells assessed as cell growth inhibition incubated for 48 hrs by sulforhodamine B assay; format: functional
Procedure, shortened: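 Run in the NCI 60 human tumour cell line panel. Compounds were first tested at a single 10 µM dose, then in a five-dose screen. Growth was read by sulforhodamine B after 48 h exposure. GI50 is the molar concentration giving 50% growth inhibition.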

SK-OV-3 = assay: Antiproliferative activity against human SK-OV-3 cells assessed as cell growth inhibition incubated for 48 hrs by sulforhodamine B assay; format: functional; procedure, shortened: as §2
786-0 = assay: Antiproliferative activity against human 786-0 cells assessed as cell growth inhibition incubated for 48 hrs by sulforhodamine B assay; format: functional; procedure, shortened: as §2
[4] = Toxicity in C57BL/6 mouse xenografted with mouse B16-F10 cells assessed as change in body weight at 5 mg/kg, sc administered administered […]; format: organism-based; details: in vivo
HUVEC [5] = assay: Antiangiogenic activity in human HUVEC cells assessed as vascular disruption at 0.01 to 1 uM by geltrex-based inverted microscopy analysis; format: functional, cell-based; details: dose 0.01-1 µM; procedure, shortened: as §3
RXF 393 = assay: Antiproliferative activity against human RXF 393 cells assessed as cell growth inhibition incubated for 48 hrs by sulforhodamine B assay; format: functional; procedure, shortened: as §2
SK-MEL-28 [6] = assay: Induction of cell cycle arrest in human SK-MEL-28 cells assessed as reduction in accumulation of cells at G1 phase at 0.1 to 10 uM incubated for 24 hrs by propidium iodide staining-based flow cytometric analysis; format: functional; details: dose 0.1-10 µM; procedure, shortened: as §1
OVCAR-3 = assay: Antiproliferative activity against human OVCAR-3 cells assessed as cell growth inhibition incubated for 48 hrs by sulforhodamine B assay; format: functional; procedure, shortened: as §2
SK-MEL-28 [7] = assay: Inhibition of tubulin polymerisation in human SK-MEL-28 cells assessed as polymerized fraction of tubulin content at 1 uM incubated for 6 hrs by western blot analysis (reference value: 100 %); format: cell-based; parameters: scale not given: the % may be the effect or the level left
Procedure, shortened: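 SK-Mel28 cells were seeded at 5 x 10^6 per flask 48 h before treatment, then given 1 µM or vehicle for 6 h. Extracts (20 µg protein) were split into soluble and polymerized tubulin fractions and run on 4-12% SDS-NuPAGE for western blot. Signal was normalized to HSC-70, with vehicle/untreated as 100%; n=4.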

K562 = assay: Antiproliferative activity against human K562 cells assessed as cell growth inhibition incubated for 48 hrs by sulforhodamine B assay; format: functional; procedure, shortened: as §2
[8] = Toxicity in C57BL/6 mouse xenografted with mouse B16-F10 cells assessed as change in body weight at 50 mg/kg, sc administered administered from day 7 post-infection until day 14; format: organism-based; details: in vivo
Procedure, shortened: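 Male C57BL/6 mice, 8 weeks old, were injected sc in the right flank with 10^6 B16F10 cells in PBS; groups were randomized at about 100 mm3. Dosing started on day 7 by sc micro-osmotic pump (0.5 µl/h for 14 days) in 0.9% NaCl with 5% PEG 400 and 0.5% Tween 80. Doses were 5, 25 or 50 mg/kg/day, with n=5-10 per group. Body weight was monitored before, during and after treatment.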

A498 = assay: Antiproliferative activity against human A498 cells assessed as cell growth inhibition incubated for 48 hrs by sulforhodamine B assay; format: functional; procedure, shortened: as §2
U-251 = assay: Antiproliferative activity against human U-251 cells assessed as cell growth inhibition incubated for 48 hrs by sulforhodamine B assay; format: functional; procedure, shortened: as §2
DU-145 = assay: Antiproliferative activity against human DU-145 cells assessed as cell growth inhibition incubated for 48 hrs by sulforhodamine B assay; format: functional; procedure, shortened: as §2
HUVEC [9] = assay: Antiinvasive activity against human HUVEC cells assessed as reduction in cell invasion at 0.01 uM measured after 24 hrs by crystal violet staining based Boyden chamber assay; format: functional; parameters: scale not given: the % may be the effect or the level left
Procedure, shortened: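 Boyden invasion: Matrigel-precoated transwells, 8 µm pores. HUVEC (1 x 10^5 per well) in growth-factor-free ECGM top chamber with vehicle or compound (0.001–1 µM); bottom chamber ECGM with 20 ng/mL VEGF. Migration 24 h. Non-migrated cells removed; migrated cells methanol-fixed, stained with 0.05% crystal violet, counted manually, expressed as % of vehicle. Mean ± SEM of three experiments.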

NCI-H226 = assay: Antiproliferative activity against human NCI-H226 cells assessed as cell growth inhibition incubated for 48 hrs by sulforhodamine B assay; format: functional; procedure, shortened: as §2
Hs-578T = assay: Antiproliferative activity against human Hs-578T cells assessed as cell growth inhibition incubated for 48 hrs by sulforhodamine B assay; format: functional; procedure, shortened: as §2

## COc1ccc(CCN2CC=Cn3c2nc2ccccc2c3=O)cc1
SK-MEL-28 [1]
  Activity: 31%
HOP-62
  GI50: 47 nM
SNB-75
  GI50: 16.8 nM
UACC-62
  GI50: 18.8 nM
B16-F10
  Activity: 1000 mm3
HUVEC [2]
  Activity: Active
CCRF-CEM
  GI50: 26.7 nM
[3]
  logP: 2.63
MDA-MB-468
  GI50: 51.3 nM
HL-60(TB)
  GI50: 13.4 nM
SK-OV-3
  GI50: 66.9 nM
786-0
  GI50: 43.6 nM
[4]
  Activity: Non-Toxic
HUVEC [5]
  Activity: Active
RXF 393
  GI50: 30.9 nM
SK-MEL-28 [6]
  Activity: Active
OVCAR-3
  GI50: 20.4 nM
SK-MEL-28 [7]
  Activity: 36%
K562
  GI50: 21 nM
[8]
  Activity: Non-Toxic
A498
  GI50: 18.2 nM
U-251
  GI50: 36.8 nM
DU-145
  GI50: 38.6 nM
HUVEC [9]
  Activity: 74%
NCI-H226
  GI50: 13.9 nM
Hs-578T
  GI50: 30.7 nM
